Results: paper PMC3466594 (Organometallics, 2012)
≈ marks a conversion by molar mass, not a printed value. Where “and” joins values, the source holds several entries; their conditions need not be identical. Identical values can stand only once. Values belong to the compound of their own block, whether it stands above or below them.

Key:
[1] = ref [34], cited from earlier work
plasmid (pBR322) DNA = assay: Electrophoresis mobility shift assay with plasmid DNA; assay type: binding; conditions: metal/DNA ratios 0.25, 0.5, 1.0; 37 °C, 20 h
Procedure, shortened: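 pBR322 plasmid DNA (20 μg/mL) in 5 mM Tris/HCl, 50 mM NaClO4, pH 7.39 was incubated with test compound at compound:DNA molar ratios of […] for 20 h at 37 °C in the dark. Free DNA and cisplatin-DNA adduct served as controls. Samples were run on 1% agarose in TAE for 1.5 h at 80 V, then stained 30 min with GelRed.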

Solubility = assay type: physicochemical
[2] = Stability in solution by 31P{1H} NMR; assay type: physicochemical; conditions: for half-life in d6-DMSO:D2O mixture: d6-DMSO:D2O (1:1 / 50:50)
[3] = tested on: normal T-lymphocytes (peripheral blood mononuclear cells: PBMC); conditions: PBMC vs Jurkat; ref [34]; cited from earlier work
[4] = tested on: Jurkat control (CN) cells; conditions: 25 μM; ref [33]; cited from earlier work
[5] = tested on: Jurkat-shBak cells (Bax/Bak-deficient Jurkat cells); conditions: 25 μM; ref [33]; cited from earlier work

Compound: O=C(N=P12CN3CN(CN(C3)C1)C2)c1ccccn1 [TPA=N-C(O)-2-NC5H4]
- time to 50% decomposition in D2O ([1]; D2O): 12 h
- half-life in d6-DMSO:D2O (1:1) ([1]; d6-DMSO:D2O (1:1)): 48 h

- Solubility (H2O) (Solubility): 28 mM (≈ 9940 µg/mL)
- solubility in H2O (Solubility): 10000 µg/mL (≈ 28.2 mM)
- half-life in D2O ([2]; D2O): 48 h
- stability in DMSO solution ([2]; DMSO): over two weeks
- half-life in d6-DMSO:D2O mixture [2]: 336 h
Compound: O=C(N=P12CN3CN(CN(C3)C1)C2)c1ccccc1Br [compound 1, TPA=N-C(O)-2BrC6H4]
- change in electrophoretic mobility of pBR322 forms (CCC Form I, OC Form II) (plasmid (pBR322) DNA): does not cause any shift for either form

Compound: N.N.[Cl][Pt][Cl] [Cisplatin, cisplatin]
- times less toxic to PBMC than to Jurkat cell lines [3]: 70 times
- death of Jurkat control (CN) cells [4]: around 60%
- death of Jurkat-shBak cells [5]: less than 8%

- Solubility (H2O) (Solubility): 1.0 mM and 0.90 mg/mL
- stability under biological testing conditions ([2]; 24 h): stable
- stable in d6-DMSO solution over ([2]; d6-DMSO): over 2 days
- half-life in d6-DMSO:D2O mixture [2]: above 4 days
Compound: [Pd{C6H4(C(O)N=TPA-kC,N)-2}{C12H6N2(C6H4SO3Na)2}] [compound 5]
